# High-throughput results: PubChem BioAssay, several laboratories
# In the library only some 2.6% were active in any assay of this set; here they are far more common.
# rCAG binder: r(CAG) repeat RNA binding. TO-PRO-1 dye displacement fluorescence. inhibition, % at 3 µM. actives 1.3% (n = 370,000). AID 651821;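 active = inhibition above the plate cutoff, the mean of all test compounds on that plate plus 3 SD, cut at about 35% in these data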;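 also: 0% = DMSO alone and 100% = 100 µM mitoxantrone as full dye displacement; higher means more dye released from RNA so lower well fluorescence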
# NadD block: blocks S. aureus nicotinate mononucleotide adenylyltransferase; inhibition, % at 20 µM; actives 0.78% (n = 360,000); purified NadD enzyme, colorimetric absorbance read-out; in the data active = inhibition above about 26%
# ABHD5-PLIN5 inh: inhibitors of human ABHD5-perilipin-5 interaction. Q00G26+Q8WTS1. Split G. princeps luciferase complementation, luminescence, 4 h. inhibition, % at 4 µM. actives 0.78% (n = 360,000). AID 602281;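 active = inhibition above the mean inhibition across every tested compound plus 3 SD, cut at about 22% in these data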;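 also: 0% = DMSO only wells and the 100% control is not disclosed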
# Target sequence (Q00G26 whole entry, looked up): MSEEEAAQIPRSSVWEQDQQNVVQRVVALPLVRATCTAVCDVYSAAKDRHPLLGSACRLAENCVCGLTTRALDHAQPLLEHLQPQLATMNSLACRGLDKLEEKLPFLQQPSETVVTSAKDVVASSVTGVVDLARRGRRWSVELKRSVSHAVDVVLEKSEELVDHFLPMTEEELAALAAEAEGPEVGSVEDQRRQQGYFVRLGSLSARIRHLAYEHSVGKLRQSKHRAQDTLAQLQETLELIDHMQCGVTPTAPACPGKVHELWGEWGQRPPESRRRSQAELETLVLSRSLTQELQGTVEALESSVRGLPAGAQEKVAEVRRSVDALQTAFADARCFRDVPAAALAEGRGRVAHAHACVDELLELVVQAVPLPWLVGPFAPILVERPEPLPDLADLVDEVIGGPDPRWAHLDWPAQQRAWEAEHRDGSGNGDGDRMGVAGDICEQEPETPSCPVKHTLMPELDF
# Target sequence (Q8WTS1 whole entry, looked up): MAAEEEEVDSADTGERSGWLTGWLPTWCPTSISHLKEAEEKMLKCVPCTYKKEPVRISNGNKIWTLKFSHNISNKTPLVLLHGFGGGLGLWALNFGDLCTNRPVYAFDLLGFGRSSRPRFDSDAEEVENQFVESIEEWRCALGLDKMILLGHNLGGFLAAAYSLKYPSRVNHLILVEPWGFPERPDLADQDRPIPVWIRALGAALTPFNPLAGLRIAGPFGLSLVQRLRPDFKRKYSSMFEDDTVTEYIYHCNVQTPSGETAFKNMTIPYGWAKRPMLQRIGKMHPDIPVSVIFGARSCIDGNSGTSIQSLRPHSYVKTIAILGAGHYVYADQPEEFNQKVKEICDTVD
# HCV core dimer: HCV core protein dimerization inhibition; TR-FRET GST/Flag-core106 dimerization, 1536-well; inhibition, % at 5 µM; actives 0.33% (n = 300,000);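 active = inhibition above the mean of all tested compounds plus 3 SD, set per screening campaign, cut at about 45% in these data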
#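 test system = GST/Flag-tagged HCV core106 proteins | probe or stimulus = Eu donor and XL665 acceptor anti-tag antibodies | times = compound-protein-antibody incubation 4 h at 22.5 °C | signal = TR-FRET, excitation 340 nm, emission 617 and 671 nm | measure = percent inhibition of core106 dimerization signal | controls = wells lacking GST-core106 and wells with excess unlabelled core106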
# * = called active by the depositor; . = no result shown.
SMILES,rCAG binder,NadD block,ABHD5-PLIN5 inh,HCV core dimer
Cc1cccc(Cn2cc(CN3CC(N4CCN(CCOC(=O)c5cc6ccccc6o5)CC4)CS3(=O)=O)nn2)c1 (centres undefined),6,.,.,.
COC(=O)C1CN(Cc2ccc(OC)cc2)CCS(=O)(=O)N1Cc1ccccc1 (centres undefined),4,.,.,.
C=CCNC(=O)/C(C#N)=C/c1ccccc1OCc1ccc(C(=O)OC)cc1,-5,-2,22*,4
CCCNC(=O)C1(C)CCCN(Cc2c(F)cccc2F)C1 (centres undefined),-2,1,-4,.
CCOC(=O)C1CCN(C(=O)c2[nH]c(C(F)(F)F)nc2-c2ccccc2)CC1,3,-3,3,.
COc1ccc(-c2cc3ccc(OCC(C)=O)cc3oc2=O)cc1OC,9,-4,-9,-1
O=C1/C(=C\c2ccc(Br)o2)SC(=Nc2ccccc2)N1c1ccccc1,15,11,-3,59*
CN(O)/C=C1\C(=O)Nc2ccccc21,1,5,-34,-34
CC(/C=C1\SC(=S)N(CC(=O)N2CCN(c3ccccc3)CC2)C1=O)=C\c1ccccc1,8,18,3,50*
C=CCn1c(C)cc(C(=O)Cn2ncc(Cl)c(Cl)c2=O)c1C,12,17,7,51*
CC(=O)Nc1sc2c(c1C#N)CCN(Cc1ccccc1)C2,0,0,1,-8
Cc1nnc(NC(=O)C2CCN(S(=O)(=O)c3cc([N+](=O)[O-])ccc3Cl)CC2)o1,13,-3,-6,.
COc1ccc(-c2sc3ccccc3c2-c2ccc(OCCN3CCCCC3)cc2)cc1,4,7,18,.
CCCNC(=O)c1ccccc1NS(=O)(=O)c1ccc(OC)c(OC)c1,2,-5,4,1
CCOc1ccc(-n2c(COc3ccccc3)nnc2SCc2nc3ccccc3[nH]2)cc1,1,.,.,.
Cc1ccc(-n2nc3c(c2NC(=O)C(C)(C)C)CSC3)c(C)c1,6,7,1,4
C=CCn1c(SCC(=O)Nc2sc3c(c2C#N)CCC3)nnc1C1COc2ccccc2O1 (centres undefined),11,25,-1,47*
C[C@@H](c1ccccc1)N1C[C@@H](COCc2ccccc2)Oc2cc(N3CCC[C@H]3CO)ccc2S1(=O)=O,9,2,10,.
Cc1cc(N2C(=O)C(O)=C(C(=O)c3cc4ccccc4o3)C2c2ccc([N+](=O)[O-])cc2)no1 (centres undefined),46*,-12,2,16
O=S1(=O)N[C@@H](Cc2ccccc2)COc2cc(N3CCOCC3)ccc21,2,.,.,.
O=C(N/N=C/c1ccc(O)c(Br)c1)c1cc2c(ccc3ccccc32)o1,-4,50*,4,.
CC[C@@H](C)[C@@H]1CN([C@@H](C)CN2CCC[C@H]2CN2C(N)=NC[C@H]2CC(C)C)C(=N)N1CCc1ccc(Cl)c(Cl)c1,12,-3,30*,.
Cc1cc(C2=CC(=O)C[C@H](c3ccc4c(c3)OCO4)C2)ccc1F,1,-10,0,.
Cc1cccn2c(=O)c3cc(C(=O)NCc4cccnc4)c(=N)n(C(C)C)c3nc12,5,-3,15,0
CCCC1=NN2C(=N)/C(=C\c3ccc(SCc4ccco4)o3)C(=O)N=C2S1,.,26,9,71*
SMILES,rCAG binder,NadD block,ABHD5-PLIN5 inh,HCV core dimer
Cc1ccc(C)c(N=Cc2cc3c(cc2[N+](=O)[O-])OCO3)c1,22,17,-9,6
COc1ccc(/C=N/NC(=O)c2nn(-c3ccc(C)c(C)c3)c(=O)c3ccccc23)cc1,2,21,5,56*
O=C(NCCc1ccc(F)cc1)c1ccc(Sc2ccccc2Cl)c([N+](=O)[O-])c1,8,.,.,.
C=C(C)C(=O)Nc1cccc(C2=NOC3(C2)C[C@@H](C(N)=O)N(C(=O)[C@H]2CCC(=O)N2)C3)c1 (some centres undefined),1,-9,-3,81*
COC(=O)[C@]12C[C@H](CC(=O)N3CCCC3)C(=O)N(CCc3ccc(OC)c(OC)c3)C1=C[C@H](C1CCCC1)O[C@@H]2C,1,.,.,.
O=C(O)c1cc(Nc2cc(Cl)c3nonc3c2[N+](=O)[O-])ccc1O,8,-3,23*,11
COc1ccc(C(=O)Nc2oc(-c3ccccc3)c(-c3ccccc3)c2C#N)cc1,25,3,-3,47*
CN1CCN(C2=Cc3cc(Cl)ccc3Sc3cc(F)ccc32)CC1,-4,-11,27*,0
COc1ccc(-c2oc3c(c2C(=O)OCCCO)C(OCCCCCO)CCC3)cc1 (centres undefined),0,-4,1,.
CCOc1ccc(/C=C2/SC(=O)NC2=S)cc1,11,1,1,-3
Cc1ccc2nc(-c3ccco3)c(Cc3ccsc3)n2c1,11,.,.,.
Cc1cc(C)c(NC(=O)Cn2c(=O)n(Cc3ccco3)c(=O)c3ccccc32)c(C)c1,-2,1,43*,4
COC(=O)[C@]12C[C@H](CC(=O)NCC3CCCCC3)C(=O)N(CCC3=CCCCC3)C1=C[C@H](C(C)(C)C)O[C@@H]2C,1,.,.,.
N#C/C(=C/c1cccn1-c1cccc(C(=O)O)c1)c1ccc(F)cc1,50*,2,-9,.
CCCCc1nc2sc3c(SCC(=O)NCc4ccco4)ncnc3c2c2c1CCC2,6,28,0,105*
CCOC(=O)c1ccc(NC(=O)COc2ccc(-n3cnnn3)cc2)cc1,15,9,-2,58*
CCCCNS(=O)(=O)c1ccc2nc(SCC(=O)Nc3sccc3C#N)[nH]c2c1,38*,10,-4,17
O=C(COC(=O)c1cc(-c2cccs2)nc2ccccc12)NCc1ccco1,18,52*,17,63*
Cc1cc(NS(=O)(=O)c2ccc(NC(=S)NC(=O)c3ccc(Cl)cc3Cl)cc2)no1,65*,12,-3,25
O=C(COc1ccc2c(c1)oc(=O)c1ccccc12)N[C@@H](Cc1ccccc1)C(=O)O,34,4,-3,2
CC1=C(C(=O)N(C(C)C)C(C)C)CC(CC(=O)NCCc2ccccn2)C(=O)N1Cc1ccc(C(C)(C)C)cc1 (centres undefined),-1,5,5,.
Cc1cc(NS(=O)(=O)c2ccc(NC(=O)CCCOc3ccccc3)cc2)no1,20,-5,5,-4
CCN(C(=O)Cn1nnc(-c2ccncc2)n1)c1ccccc1,0,.,.,.
C=CCc1cccc2cc(C(=O)Nc3ccccc3C(=O)O)c(=O)oc12,38*,4,-1,.
CCOC1=C2CN(S(=O)(=O)c3ccc(C)cc3)C(c3cccc(Cl)c3)CC2N(S(=O)(=O)c2ccc(Cl)cc2)C(c2ccccc2)C1 (centres undefined),3,.,6,.
COc1ccccc1/C=C1\SC(=S)N(CCC(=O)NNC(=O)c2ccccc2O)C1=O,.,32*,2,16
Cc1cc(-c2nc3c4c5c(sc4[nH]c(=O)n3n2)CCC5)c(C)o1,.,-1,5,55*
O=C(CC(C(=O)O)c1ccc(Cl)cc1)c1ccc(Br)cc1 (centres undefined),20,-1,-6,11
CC(C)c1ccc2[nH]c(O)c(N=NC(=O)c3cccc(S(=O)(=O)Nc4cccc(Cl)c4)c3)c2c1,1,35*,-7,9
